Hits are enriched below; roughly 11% of the tested compounds scored in any of these assays.
D1 allo mod: D1 dopamine receptor (human) allosteric modulation. P21728. AID 641. 5.9% of 58,000 active. HEK293 D1, CRE-luciferase, dopamine EC30 potentiation; actives deviate in either direction. B-score at 10 µM;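 active = luminescence count or its row- and column-corrected plate score outside the 99.7% band of the plate's sample wells, on either side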
M1 agonist: agonists of M1 muscarinic receptor. CHO-M1 cells, Fluo-4 calcium fluorescence, agonist mode; active compounds read high. B-score at 10 µM. 3% of 64,000 active. AID 626;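 active = fluorescence rise, raw or as B-score row- and column-corrected plate score, outside the 99.7% band of its plate's samples, either direction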
S1P1 ag-PAM: activates or potentiates agonism at human S1P1 receptor. S1P1 CRE-bla cells, forskolin, beta-lactamase FRET, potentiator mode; S1P1 agonist co-added at EC20, 2 nM; 100% = saturating reference agonist, 0% = basal. AID 449. activation, % at 9.5 µM. 0.57% of 56,000 active;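 active = activation above a cutoff set at the mean activation of all tested compounds plus 3 SD, cut at about 54% in these data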;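 also: forskolin at 4 µM as EC80 and the EC20 agonist is SEW2871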
TNAP act mid DEA: human TNAP activation, intermediate phosphate acceptor | activation factor at 20 µM | P05186 | 64,000 tested, under 10 active | purified TNAP, CDP-star luminescence, 100 mM DEA, 30 min; active compounds read high; scale: 0 levamisole-inhibited, 1 vehicle-only enzyme;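 active = activation factor of at least 2 at 20 µM, relative to controls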
S1P3 agonist: activates the human S1P3 receptor; Q99500; S1P3 NFAT-BLA reporter cells, agonism, FRET ratio; relative to 1 µM S1P, basal subtracted; activation, % at 4.5 µM; 0.1% of 60,000 active; AID 373;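 active = activation above the screen-wide mean plus 3 SD, cut at about 4.5% in these data, passing the limit was not always enough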
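Measure – % activation relative to 1 µM S1P (100%), per plate · System – stable CHO line with human S1P3, Gα16, NFAT-BLA reporter · Timing – cells plated overnight, compound 4 h 37 °C, substrate 2 h RT · Technique – fluorescent BLA substrate, ex 405 nm, em 460/535 nm ratio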
M1 antag: blocks the rat M1 muscarinic receptor response to acetylcholine; 3.4% of 64,000 active; CHO-M1 cells, Fluo-4 calcium, ACh EC80 antagonist mode; active compounds read low; B-score at 10 µM;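 active = calcium fluorescence response, raw or row-and-column corrected B-score, differing from the plate sample mean either way at a set confidence level, mostly lower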
Target sequence (P08482 whole entry, looked up): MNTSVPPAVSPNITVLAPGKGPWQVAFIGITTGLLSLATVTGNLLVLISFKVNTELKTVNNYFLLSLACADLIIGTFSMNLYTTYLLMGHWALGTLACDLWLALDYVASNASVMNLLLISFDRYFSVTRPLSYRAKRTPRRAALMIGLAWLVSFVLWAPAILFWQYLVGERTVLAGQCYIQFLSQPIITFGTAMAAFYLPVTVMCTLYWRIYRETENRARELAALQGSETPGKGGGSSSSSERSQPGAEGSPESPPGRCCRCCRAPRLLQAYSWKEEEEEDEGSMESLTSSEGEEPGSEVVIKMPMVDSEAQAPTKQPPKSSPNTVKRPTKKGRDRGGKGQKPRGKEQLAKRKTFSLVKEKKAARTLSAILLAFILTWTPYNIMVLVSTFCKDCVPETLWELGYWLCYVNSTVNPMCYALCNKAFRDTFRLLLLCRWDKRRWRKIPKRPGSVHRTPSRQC
M1 antag conf: M1 muscarinic receptor (rat) antagonism, confirmed. calcium response (max-min fluorescence) at 10 µM. CHO-M1 cells, Fluo-4 calcium, ACh EC80 antagonism; active compounds read low. shares compounds with M1 antag. 43% of 1,700 active;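 active = calcium response below the same-plate mean of wells given acetylcholine alone at its 80%-effect dose, minus 3 SD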
mGluR4 antag: mGluR4 (human) activity, M1 antagonist secondary assay; fluorescence response (max-min) at 10 µM; shares compounds with M1 antag; 0.9% of 1,700 active; CHO-mGluR4 calcium flux, Fluo-4 fluorescence, glutamate EC80; active compounds read low;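 active = fluorescence response below the plate's average for near-maximal glutamate wells, less 3 SD of those wells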;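 also: raw unnormalized fluorescence span taken in the window right after glutamate addition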
Of the large screens only hits and unclear results are named; the others gave an inactive call (follow-up assays come after a bar, where shown).

CCOc1ccc(-n2ccnc2SCC(=O)NCc2ccc3c(c2)OCO3)cc1	none
CCn1c(=O)cc(SCC(=O)NCCN2CCN(Cc3ccccc3)CC2)c2ccccc21	M1 antag -3.5 | M1 antag conf inactive | mGluR4 antag inactive
CCCCn1c(=O)n(CC(O)c2ccccc2)c(=O)c2c1ncn2C1CCCC1 (stereo not given)	M1 antag -3.8 | M1 antag conf inactive | mGluR4 antag inactive
C/C(N)=C(/C#N)C(=O)CSc1nnc(Nc2c(C)cccc2C)s1	none
O=C(CNS(=O)(=O)c1ccc(C(=O)N2CCCCC2)cc1)N1CCCCC1	none (no result: S1P1 ag-PAM, S1P3 agonist)
Cc1ccc(C(C)C)c(OCC(O)CN2CCOCC2)c1 (stereo not given)	none
CCCC1(C(=O)OCC)NC(c2ccc(N(C)C)cc2)C2C(=O)N(c3ccccc3)C(=O)C21 (stereo not given)	none
CN1CCN(c2ncnc3c2[nH]c2ccc(F)cc23)CC1	M1 antag -6.2 (no result: D1 allo mod) | M1 antag conf inactive | mGluR4 antag inactive
Cc1cc(C)nc(SCc2nnc(SCc3ccccc3Cl)o2)n1	M1 antag -4.5 | M1 antag conf inactive | mGluR4 antag inactive
CS(=O)(=O)Nc1ccc(Cc2ccc(NS(C)(=O)=O)cc2)cc1	M1 antag -3.2 | M1 antag conf inactive | mGluR4 antag inactive
CCn1c(Sc2ccc(N)cc2Cl)nc2ccccc21	none (no result: D1 allo mod, S1P1 ag-PAM)
O=C1CC(N2CCN(c3ccc(F)cc3)CC2)C(=O)N1Cc1ccc(N2CCCC2=O)cc1 (stereo not given)	none
CN1CCCN=C1COC(=O)C(O)(c1ccccc1)C1CCCCC1 (stereo not given)	M1 antag -16 | M1 antag conf 26 | mGluR4 antag inactive
CC(C)Cc1nc(C(N)=O)c2[nH]c(=O)n(-c3ccc(F)cc3)c2n1	none
O=C(Cn1c(=O)oc2cc(S(=O)(=O)N3CCc4ccccc43)ccc21)NC1CCCC1	M1 antag -4.3 | M1 antag conf 503 | mGluR4 antag inactive
CCC1Oc2ccccc2N(CC(=O)NCCCN2CCCCC2CC)C1=O (stereo not given)	none
CN(C)CCSc1nc(N)c2c3c(sc2n1)CN(C)CC3	M1 antag -6.2 (no result: S1P1 ag-PAM, S1P3 agonist) | M1 antag conf 545 | mGluR4 antag inactive
CCn1cc(C(=O)NCc2cccs2)c(=O)c2cc(S(=O)(=O)N3CCOCC3)ccc21	none
c1ccc2c(c1)[nH]c1c(N3CCCC3)ncnc12	M1 antag -5.4 | M1 antag conf 405 | mGluR4 antag inactive
COc1cccc(-c2cc3nc(-c4ccccc4)cc(N4CCC5(CC4)OCCO5)n3n2)c1	none (no result: S1P1 ag-PAM, S1P3 agonist)
Cc1ccc(N=C2SCCCN2C(=O)c2ccco2)cc1Cl	M1 antag -1.9 (no result: S1P1 ag-PAM, S1P3 agonist) | M1 antag conf 532 | mGluR4 antag inactive
Cc1cc2nsnc2c(S(=O)(=O)NCC(=O)O)c1C	none
Clc1ccc(Oc2nc(Oc3ccc(Cl)cc3)nc(N3CCOCC3)n2)cc1	none (no result: D1 allo mod, M1 agonist, M1 antag)
CN1CCN(C(=O)CN(Cc2ccc(Cl)cc2)S(C)(=O)=O)CC1	M1 antag -2.5 | M1 antag conf inactive | mGluR4 antag inactive
CCN1CCN(C(=O)c2oc(=O)c3ccccc3c2-c2ccc(C)cc2)CC1	M1 antag -1.8 | M1 antag conf 320 | mGluR4 antag inactive
Cc1nnc(SCC(=O)Nc2cccc(C(F)(F)F)c2)[nH]c1=O	none
COc1nc(Oc2ccc(C(=O)OCC(N)=O)cc2)nc(N(C)C)n1	none (no result: D1 allo mod)
COc1ccc(C(=O)c2no[n+]([O-])c2C(=O)c2ccc(OC)cc2)cc1	none
CCOC(=O)C1CCN(CC(O)COc2ccc(C(C)(C)CC)cc2)CC1 (stereo not given)	M1 antag -4.7 (no result: D1 allo mod, S1P1 ag-PAM, S1P3 agonist) | M1 antag conf inactive | mGluR4 antag inactive
CCOC(=O)/C=C1\SCC(=O)N1CC(=O)Nc1ccc2c(c1)CCC2	M1 antag -1.9 | M1 antag conf inactive | mGluR4 antag inactive
CS(=O)(=O)c1ccc2nc(NC(=O)CC3CCCC3)sc2c1	none
CCOC(=O)C1=C(O)CCn2c1nc1ccccc12	M1 antag -2.3 | M1 antag conf inactive | mGluR4 antag inactive
Cc1cccc(OCc2nnc(SCc3cc(=O)n4cc(Br)ccc4n3)o2)c1	M1 antag -3 | M1 antag conf inactive | mGluR4 antag inactive
CN(C)C(CNC(=O)C1CCCN(C(=O)c2ccc(Cl)cc2)C1)c1ccco1 (stereo not given)	M1 antag -3.6 | M1 antag conf inactive | mGluR4 antag inactive
Cc1cc(C(=O)N(C)Cc2ccc(Br)cc2)no1	M1 antag -7.8 | M1 antag conf inactive | mGluR4 antag inactive
CCOC(=O)Cc1csc(NC(=O)CCc2ccc(S(=O)(=O)N3CCOCC3)cc2)n1	M1 antag -3.1 | M1 antag conf inactive | mGluR4 antag inactive
Cc1cc2ccccc2nc1SCC(=O)N1CCCC1	none
c1ccc(-c2cnnc(N3CCCCC3)n2)cc1	none (no result: S1P1 ag-PAM, S1P3 agonist)
COc1ccc(-c2noc(-c3ccccc3Cl)n2)cc1OC	none (no result: S1P1 ag-PAM)
CCC(C)N(C(=O)COC(=O)Cc1n[nH]c(=O)c2ccccc12)C1CCS(=O)(=O)C1 (stereo not given)	M1 antag -3.6 | M1 antag conf inactive | mGluR4 antag inactive
Cc1ccc(Nc2nc(OC(C(F)(F)F)C(F)(F)F)nc(N3CCOCC3)n2)cc1	M1 antag -3.7 (no result: S1P1 ag-PAM, S1P3 agonist) | M1 antag conf inactive | mGluR4 antag inactive
COc1cccc(C(=O)Nc2c(C(N)=O)oc3ccccc23)c1	none
CCC(C)NC(=O)Cn1c(=O)n(CCCCC(=O)NCc2ccco2)c(=O)c2ccccc21 (stereo not given)	none (no result: S1P1 ag-PAM, S1P3 agonist)
O=C(NCCC1=CCCCC1)C1CCN(S(=O)(=O)c2cccc3nsnc23)CC1	none
Cc1ccc(N(CC(=O)Nc2ccc3c(c2)OCCO3)S(=O)(=O)c2c(C)noc2C)cc1	M1 antag -3 | M1 antag conf inactive | mGluR4 antag inactive
CCc1cc2c3c(c(=O)oc2cc1OC)CCCC3	M1 antag -1.8 (no result: S1P1 ag-PAM) | M1 antag conf inactive | mGluR4 antag inactive
Cn1c(=O)n(Cc2ccccc2)c(=O)c2c1nc(NCC1CCCO1)n2Cc1ccccc1 (stereo not given)	none
CCn1c(N2CCC(C)CC2)nc2c1c(=O)n(C)c(=O)n2C	none
CCCSc1nc(N)c2c3c(sc2n1)CN(C)CC3	M1 antag -3.9 (no result: S1P1 ag-PAM, S1P3 agonist) | M1 antag conf 485 | mGluR4 antag inactive
N#Cc1c(N)nc(SCc2ccccn2)c(C#N)c1-c1cccs1	none (no result: D1 allo mod)

Screens: PubChem BioAssay, several laboratories
